Calls of active or inactive are those of the source. No cut-off for these calls is given here.
Key:
[1] = species on record: Homo sapiens; test: Activation of recombinant human C-terminal 4His-tagged CYP46A1 delta(2 to 50) R415A mutant expressed in Escherichia coli at 20 uM using cholesterol as substrate measured after 30 mins in presence of cytochrome P450 oxidoreductase by gas chromatography-mass spectrometry
Procedure, shortened: (§1)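 Fixed 20 μM test compound (final, 2% methanol) with 0.5 μM purified Δ(2-50)CYP46A1 (wild type or mutant) and 1.0 μM rat P450 oxidoreductase. Buffer: 50 mM KPi pH 7.2, 100 mM NaCl, 40 μg/mL dilauroylphosphatidylcholine, 40 μM cholesterol, catalase, NADPH-regenerating system. Run 30 min at 37 °C. 24-Hydroxycholesterol measured by GC-MS against a deuterated internal standard. Fold activation over no-activator control; mean ± SD, three independent experiments.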

[2] = target: T1, Cholesterol 24-hydroxylase (Homo sapiens, UniProt Q9Y6A2); test: Inhibition of recombinant human C-terminal 4His-tagged CYP46A1 delta(2 to 50) mutant expressed in Escherichia coli at up to 100 uM using cholesterol as substrate measured after 30 mins in presence of cytochrome P450 oxidoreductase by gas chromatography-mass spectrometry; format: ADME; conditions: 0.5 h
Procedure, shortened: (§2)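 Concentration-dependence curves with test compound at 0–100 μM (2% final methanol). Enzyme: 0.5 μM Δ(2-50)CYP46A1 plus 1.0 μM P450 oxidoreductase. Buffer: KPi pH 7.2, 100 mM NaCl, dilauroylphosphatidylcholine, 40 μM cholesterol, catalase, NADPH-regenerating system. Run 30 min at 37 °C. 24-Hydroxycholesterol quantified by GC-MS with a deuterated internal standard, expressed as nmol/nmol P450/min; mean ± SD, three experiments.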

[3] = system: Cholesterol 24-hydroxylase (Homo sapiens), Q9Y6A2 [UNDEFINED MUTATION]; test: Activation of recombinant human C-terminal 4His-tagged CYP46A1 delta(2 to 50) mutant expressed in Escherichia coli at 20 uM using cholesterol as substrate measured after 30 mins in presence of cytochrome P450 oxidoreductase and L-Glu by gas chromatography-mass spectrometry relative to control
Procedure, shortened: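 Co-incubation of 100 μM L-Glu with 20 μM test compound, 0.5 μM Δ(2-50)CYP46A1 and 1.0 μM P450 oxidoreductase. Buffer: 50 mM KPi pH 7.2, 100 mM NaCl, phospholipid, 40 μM cholesterol, NADPH-regenerating system. Run 30 min at 37 °C. 24-Hydroxycholesterol measured by GC-MS with a deuterated internal standard. Fold activation relative to control; mean ± SD of three experiments.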

[4] = species on record: Homo sapiens; test: Activation of recombinant human C-terminal 4His-tagged CYP46A1 delta(2 to 50) K358L mutant expressed in Escherichia coli at 20 uM using cholesterol as substrate measured after 30 mins in presence of cytochrome P450 oxidoreductase by gas chromatography-mass spectrometry; procedure, shortened: as §1
[5] = species on record: Homo sapiens; test: Activation of recombinant human C-terminal 4His-tagged CYP46A1 delta(2 to 50) F416A mutant expressed in Escherichia coli at 20 uM using cholesterol as substrate measured after 30 mins in presence of cytochrome P450 oxidoreductase by gas chromatography-mass spectrometry; procedure, shortened: as §1
[6] = system: Cholesterol 24-hydroxylase (Homo sapiens), Q9Y6A2 [UNDEFINED MUTATION]; test: Activation of recombinant human C-terminal 4His-tagged CYP46A1 delta(2 to 50) mutant expressed in Escherichia coli using cholesterol as substrate measured after 30 mins in presence of cytochrome P450 oxidoreductase by gas chromatography-mass spectrometry; procedure, shortened: as §2
[7] = system: Cholesterol 24-hydroxylase (Homo sapiens), Q9Y6A2 [UNDEFINED MUTATION]; test: Activation of recombinant human C-terminal 4His-tagged CYP46A1 delta(2 to 50) mutant expressed in Escherichia coli at 20 uM using cholesterol as substrate measured after 30 mins in presence of cytochrome P450 oxidoreductase by gas chromatography-mass spectrometry relative to control; procedure, shortened: as §1
[8] = species on record: Homo sapiens; test: Activation of recombinant human C-terminal 4His-tagged CYP46A1 delta(2 to 50) Y427F mutant expressed in Escherichia coli at 20 uM using cholesterol as substrate measured after 30 mins in presence of cytochrome P450 oxidoreductase by gas chromatography-mass spectrometry; procedure, shortened: as §1
[9] = species on record: Homo sapiens; test: Activation of recombinant human C-terminal 4His-tagged CYP46A1 delta(2 to 50) K358R mutant expressed in Escherichia coli at 20 uM using cholesterol as substrate measured after 30 mins in presence of cytochrome P450 oxidoreductase by gas chromatography-mass spectrometry; procedure, shortened: as §1
[10] = species on record: Homo sapiens; test: Activation of recombinant human C-terminal 4His-tagged CYP46A1 delta(2 to 50) K358A mutant expressed in Escherichia coli at 20 uM using cholesterol as substrate measured after 30 mins in presence of cytochrome P450 oxidoreductase by gas chromatography-mass spectrometry; procedure, shortened: as §1
[11] = species on record: Homo sapiens; test: Activation of recombinant human C-terminal 4His-tagged CYP46A1 delta(2 to 50) F405A mutant expressed in Escherichia coli at 20 uM using cholesterol as substrate measured after 30 mins in presence of cytochrome P450 oxidoreductase by gas chromatography-mass spectrometry; procedure, shortened: as §1
[12] = species on record: Homo sapiens; test: Activation of recombinant human C-terminal 4His-tagged CYP46A1 delta(2 to 50) Y427A mutant expressed in Escherichia coli at 20 uM using cholesterol as substrate measured after 30 mins in presence of cytochrome P450 oxidoreductase by gas chromatography-mass spectrometry; procedure, shortened: as §1
[13] = target: T1, Cholesterol 24-hydroxylase; test: Inhibition of recombinant human C-terminal 4His-tagged CYP46A1 delta(2 to 50) mutant expressed in Escherichia coli at 60 to 100 uM using cholesterol as substrate measured after 30 mins in presence of cytochrome P450 oxidoreductase by gas chromatography-mass spectrometry; format: ADME; conditions: 0.5 h; procedure, shortened: as §2
[14] = system: Cholesterol 24-hydroxylase (Homo sapiens), Q9Y6A2 [UNDEFINED MUTATION]; test: Binding affinity to substrate bound recombinant human C-terminal 4His-tagged CYP46A1 delta(2 to 50) mutant expressed in Escherichia coli assessed as Koff rate of cholesterol by stopped-flow spectrophotometric method
Procedure, shortened: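 Release rate was measured by stopped-flow chase at 23 °C. A prebound complex (4 μM CYP46A1 plus 4 μM cholesterol, 50 mM KPi pH 7.2, 100 mM NaCl) was mixed with excess clotrimazole (40 μM). The rise in Δ(A437−A416) was followed, and 8–12 traces were averaged and fitted. Values are mean ± SD of three independent experiments.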

[15] = system: Cholesterol 24-hydroxylase (Homo sapiens), Q9Y6A2 [UNDEFINED MUTATION]; test: Binding affinity to recombinant human C-terminal 4His-tagged CYP46A1 delta(2 to 50) mutant expressed in Escherichia coli at 2 uM in presence of substrate by UV-spectrophotometric method
Procedure, shortened: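 Stopped-flow rapid-scanning spectrophotometry at 23 °C in 50 mM KPi pH 7.2 with 100 mM NaCl. A premixed 4 μM CYP46A1·4 μM cholesterol complex was mixed with compound, and spectral changes were followed over 330–570 nm.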

[16] = system: Cholesterol 24-hydroxylase (Homo sapiens), Q9Y6A2 [UNDEFINED MUTATION]; test: Binding affinity to recombinant human C-terminal 4His-tagged CYP46A1 delta(2 to 50) mutant expressed in Escherichia coli at 15 to 30 uM in absence of substrate by UV-spectrophotometric method
Procedure, shortened: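 Stopped-flow rapid-scanning spectrophotometry at 23 °C. Substrate-free CYP46A1 (4 μM, in 50 mM KPi pH 7.2 with 100 mM NaCl) was mixed with an equal volume of compound in the same buffer. Spectra were collected over 330–570 nm, and binding rates (kobserved) were fitted.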

[17] = target: T1, Cholesterol 24-hydroxylase; test: Binding affinity to recombinant human C-terminal 4His-tagged CYP46A1 delta(2 to 50) mutant expressed in Escherichia coli in absence of substrate at 24 degC by stopped-flow spectrophotometric method
[18] = system: Cholesterol 24-hydroxylase (Homo sapiens), Q9Y6A2 [UNDEFINED MUTATION]; test: Binding affinity to substrate free recombinant human C-terminal 4His-tagged CYP46A1 delta(2 to 50) mutant expressed in Escherichia coli assessed as Kon rate of cholesterol by stopped-flow spectrophotometric method

Cholesterol 24-hydroxylase (Homo sapiens), Q9Y6A2 [UNDEFINED MUTATION], sequence (Q9Y6A2 whole entry, looked up, stated change not applied): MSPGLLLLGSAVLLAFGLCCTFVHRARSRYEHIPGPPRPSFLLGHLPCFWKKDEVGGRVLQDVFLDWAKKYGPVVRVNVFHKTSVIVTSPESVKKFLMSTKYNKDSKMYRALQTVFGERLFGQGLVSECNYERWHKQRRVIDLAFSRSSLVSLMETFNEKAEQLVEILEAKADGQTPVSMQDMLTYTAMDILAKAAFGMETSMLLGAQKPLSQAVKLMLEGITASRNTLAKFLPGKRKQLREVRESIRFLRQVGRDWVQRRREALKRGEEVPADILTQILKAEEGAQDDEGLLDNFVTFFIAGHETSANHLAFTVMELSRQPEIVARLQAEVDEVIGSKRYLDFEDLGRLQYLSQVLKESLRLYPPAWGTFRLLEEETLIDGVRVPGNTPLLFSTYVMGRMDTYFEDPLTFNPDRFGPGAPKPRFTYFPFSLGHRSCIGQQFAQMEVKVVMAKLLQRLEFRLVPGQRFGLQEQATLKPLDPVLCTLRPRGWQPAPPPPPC
T1 sequence (Q9Y6A2 whole entry, looked up, stated change not applied): as above

Activity [1]	inhibition (INH) [2]	Activity [3]	Activity [4]	Activity [5]	Activity [6]	fold change (FC) [7]	Activity [8]	Activity [9]	Activity [10]	Activity [11]	Activity [12]	fold change (FC) [3]	inhibition (INH) [13]	K [14]	Activity [15]	Activity [16]	Kd [17]	K [18]	Structure (SMILES)
inactive	Not Active	inactive	Active	Active	Dose-dependent effect	2.5	Active	Active	Active	inactive	Active	–	–	–	–	–	–	–	FC(F)(F)[C@@]1(C#CC2CC2)OCNc2ccc(Cl)cc21
Active	–	–	inactive	inactive	Dose-dependent effect	3.9	inactive	inactive	inactive	Active	inactive	4.6	Not Active	–	–	–	–	–	O=C1CC(C#CC2CC2)(C(F)(F)F)c2cc(Cl)ccc2N1 (racemic)
Active	–	–	inactive	inactive	–	–	–	inactive	inactive	Active	inactive	–	Active	–	–	–	–	–	O=C1Nc2ccc(Cl)cc2[C@@](C#CC2CC2)(C(F)(F)F)O1 [EFAVIRENZ]

More lines, now with the values behind:

Structure (SMILES)	Activity [1]	inhibition (INH) [2]	Activity [3]	Activity [4]	Activity [5]	Activity [6]	fold change (FC) [7]	Activity [8]	Activity [9]	Activity [10]	Activity [11]	Activity [12]	fold change (FC) [3]	inhibition (INH) [13]	K [14]	Activity [15]	Activity [16]	Kd [17]	K [18]
O=C1Nc2cc(O)c(Cl)cc2C(C#CC2CC2)(C(F)(F)F)O1 (racemic)	Active	–	–	Active	Active	Dose-dependent effect	5.8	Active	Active	Active	Active	Active	6.8	Not Active	–	–	–	–	–
O=C1Nc2c(O)cc(Cl)cc2[C@@](C#CC2CC2)(C(F)(F)F)O1	Active	–	–	Active	Active	Dose-dependent effect	6.2	Active	Active	Active	Active	Active	7.4	Not Active	–	–	–	–	–
CC1Nc2ccc(Cl)cc2C(C#CC2CC2)(C(F)(F)F)O1 (racemic)	inactive	–	inactive	Active	Active	Dose-dependent effect	2.6	Active	Active	Active	inactive	Active	–	Not Active	–	–	–	–	–
O=C1Nc2c(O)cc(Cl)cc2C(C#CC2(O)CC2)(C(F)(F)F)O1 (racemic)	inactive	–	–	Active	Active	–	6.1	Active	Active	Active	inactive	Active	4.8	–	3.6 s⁻¹	inactive	inactive	5 µM	0.7 ×10⁶ /M/s
CCCC#CC1(C(F)(F)F)OC(=O)Nc2ccc(Cl)cc21 (racemic)	Active	–	–	inactive	inactive	Dose-dependent effect	3.1	inactive	inactive	inactive	Active	inactive	3.7	Not Active	–	–	–	–	–
O=C1Nc2c(O)cc(Cl)cc2C(C#CC2CC2)(C(F)(F)F)O1 (racemic)	–	–	–	–	–	Dose-dependent effect	–	–	–	–	–	–	–	Not Active	–	–	–	–	–
O=C1Cc2ccc(Cl)cc2C(C#CC2CC2)(C(F)(F)F)O1 (racemic)	Active	Not Active	–	Active	Active	–	1.9	Active	Active	Active	Active	Active	2.8	–	–	–	–	–	–

— ChEMBL document CHEMBL4613214, “In Vitro Activation of Cytochrome P450 46A1 (CYP46A1) by Efavirenz-Related Compounds” (J Med Chem, 2020)
